Among the data in the RNAGym collection of RNA variant scans (doi:10.1126/science.aae0568) are yeast fitness values, retold here.

To fix the notation:
B1: tRNA (parent)
chain: GUUCCGUUGGCGUAAUGGUAACGCGUCUCCCUCCUAAGGAGAAGACUGCGGGUUCGAGUCCCGUACGGAACG

Variants at the floor of the assay were thinned out.

The variants in this data set derive from B1. Description: yeast fitness relative to wild type (ratio to wild type); higher = fitter; tRNA-Arg(CCU), competitive growth, 37 C, YPD. The method, boiled down: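 Genotype frequency changes were the basis for Darwinian fitness relative to wild type. The frequencies came from 100-nucleotide paired-end sequencing of gene amplicons from the start population and each end population of pooled yeast strains with tRNA-Arg(CCU) gene variants at the native locus. Competition ran in YPD at 37°C for 24 hours in six replicates, genotypes needed ≥ 100 starting reads, and estimates < 0.5 were set to 0.5.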
As for GUUGCGUUGACGUAAUGGUAACGCGUCUCCCUCCUAAGGAGAAGACUGCGGGUUCGAGUCCCGUACGGUACG, the yeast fitness worked out at 0.625.
As for GUUGCGUUGACGUAAUGGUAACGCGUCUCCCUCCUAAGGAGCAGACUGCGGGUGCGAGUCCCGUACGGAACG, the figure is not above 0.5.
With GUUGCGUUAGCGUAAUGGUAACGCGUCCCCCUCCUAAGAAGAAGACUGCGGGUUCGAGUCCCGUACGGAACG, the yeast fitness is not above 0.5.
As for GUUGCGUUGACGUAAUGGUAAGGCGUCUCCCUCCUAAGGAGAAGACUGCGGGUUAGAGUCCCGUACGGAACG, the figure is 0.555; as for GUUGCGUUGACGUAAUGGUAACGCGUCUCCCUCCUAAGGACAAGACUGCGGGUUCGAGUCCGGUACGGAACG, 0.572; as for GUUGCAUUGCCGUAAUGGAAACGGGUCUCCCUCCUAAGGAGAGGACUGCGGGUUCGAGUCGCGUUCGGAACG, 0.576.
With GUUGCGUUGCCCUAAUGGUACCGCGUCUCCCUCCUAAGGAGAAGACUCCGGGUUCGGGUCCCGUACGGAACG the figure was 0.527.
With GUUGCGUUCGCGUAAUGGUAAAGCGUCUCCCUCCUAAGGAGAAGACUGCGGGUUCGAGUCCCGUACAGAACG the figure was not above 0.5.
As to GUUGCGUUCGCGUAAUGGUAAAGCGUCUCCCUCCUAAGGAGAAGACUGCGGGUUCGAGUCCCGUACGUAACG, the yeast fitness is not above 0.5.
As for GUUGCGUUCGCGUAAUGGUAAAGCGUCUCCCUCCUAAGGAGAAGACUGCGGGUUCGAGUCCAGUAGGGAACG, the figure is not above 0.5; as for GUUGCGUUGGCGUAAUGGUAACGCGUCUCCCUCCUAAGGAGAAGACUGCGGGUUCGAGUCCCGUAUGGAACG, 0.836; as for GUUGCGUUGGCGUAAUGGUAACGCGUCUCCCUCCUAAGGAGAAGACUGCGGGUUCGAGUCCCGUAGGGAACG, 0.671.
As for GUUGCGUUGGCGUAAUGGUAACGCGUCUCCCUCCUAAGGAGAAGACUGCGGGUUCGAGUGCCGUACGCAACG, the figure is 0.622.
With GUUGCGUUGACGUAAUGGUAACGCGUCUCCCUCCUAAGGACAAGACUGCGGGUUCGAGUCCCGUACGGAACG the figure was not above 0.5; with GUUGCAUUGGCGUAAUGGUACCGCGUCUCCCUCCUAAGGAGAAGACUGCGGGUUCGAGUCCCGUACGGAACG, 0.701.
Take GUUGCGUUACCGUAAUGGUAACGCGUCUACCUCCUAAGGAGAAGACUGCUGGUUCGAGGCCCGUACGGUACG: the yeast fitness is not above 0.5.
As for GUUGCGUUGCCGUAAUGGUAACGCGUCUCCCUCCUAAGGAGAAGAGUGCGGGUUCGAGUCCCGUACGGAACG, the figure is 0.632; as for GUUGCAUUGGCGUAAUGGUAACGUGUCUCCCUCCUAAGGUGAAGACUGCGGGUUCGAGUCCCGUCCGGUACG, 0.815; as for GUUGCGUUCGCGUAAUGGUAACGCGUCUCCCUCCUAAGGAAAAGACUGCGGGUUUGAGACCCGUACGGAACG, not above 0.5.
As for GUUGCGUUGACGUAAUGGUAACGCGUCUCGCUCCUAAGGAGAGGACUGCGGGUUCGAGUCCCGUACGGAACG, the figure is 0.659; as for GUUGCAUUGGCGUAAUGGUAACACGUCUCCCUCCUAAGGAGAGGACUGCGGGUUUGAGUCCCGUACGGAACG, not above 0.5.
As for GUUGCGUUCGCGUAAUGGUAACGCGUCUCCCUCCUAAGGAAAAGACUGCGGGUUCGAGUCUCGUACGGAACG, the figure is not above 0.5; as for GUUGCCUGGGCGUAAUAGUAACACGUCUCCCUCCUAAGGAGAAGGCUGCGGGUUCGAGUCCCGUACGGACCG, not above 0.5.
On to GUUGCGUUGCCGUAAUGGUAACGCGCGUCCCUCCUAGGAAGAAGACUGCGGGUUCGAGUCCCGUACGGAACG, for which the yeast fitness is not above 0.5.
As for GUUGCCUUGGCGUAAUGGUAACGCGUCUCCCUCCUCAGGAGAAGACUGCGGGUUCGAGUCCGGUAAGGAACG, the figure is not above 0.5; as for GUUGCGUUGCCGUAAUGGUAACGCGUCUCCCUCCUAAGGAGAAGAAUGCGGGUUCGAGUCCCGUACGCAACG, not above 0.5; as for GUUGCAUUGGCGUAAUGGUAACGCGUCUCCCUCCUAAGGAGAAGACUGCGGGUUCGAGUCCCGUACGGUACG, 0.667.
As for GUUGCGUUCGCGUAAUGGUAACGCGUCUCCCUGCUAAGGAGAAGACUGCGGGUUCGAGUCCCGUACGGAACG, the figure is 0.674.
With GUUGCGUUCGCGUAAUGGUAACGCGUCUCCCUCCUAAGGAGUAGACUGCGGGUUGGAGUCCCGUACGGAACG the figure was not above 0.5.
In the case of GUUGCGUUCGCGUAAUGGUAACGCGUCUCCCUGCUAAGGAGAAGACUGCGGGUUCGAGUCUCGUACGGAGCG, the yeast fitness was not above 0.5.
With GUUGCGUUGCCCUAAUGGUACCGCGUCUCCCUCCUAAGGAGAAGACUCCGGGUUCGAGUCCCGUACGGAACG the figure was not above 0.5.
With GUUGCGUUGUCGUUAUGGUAACGUGUCUCCCUUCUAAGGAGAAGACUGCGGAUUCGAGUCCCGUAUGGAACG, the yeast fitness was not above 0.5.
With GUUGCGUUACCGUAAUGGUAACGCGUCUACCUCCUAAGGAGAAGACUGCGGGCUCGAGUCCUGUACGGAACG the figure was not above 0.5; with GUUGCCUUGGCGUAAUGGUAACGCGUCUCCCUCCUAAGGUGAAGGCUGCGGGUUAGAGUCCCGUACGGAACG, not above 0.5.
As for GUUGCGUUCGCGUAAUGGUAACGCGUCUCCCUCCUAAGGAAAAGACUGCGGGUUUGAGACCCGUACGGAUCG, the figure is 0.545; as for GUUGCGUUGCGGUAAUGGUAACGCGUCUCCCUCCUAUGGAGAGGACUGCGGGUUCGAGUCCCGUACGGAACG, not above 0.5; as for GUUGCGUUGACGUAAUGGUAACGCGUGUCCCUCCUAAGGAGAAGUCUGGGGGUUAGAGUCCCGUACGGAACG, 0.617.
On to GUUGCAUUGGUGUAAUGGUAACGCGUCUACCUCCUAAGGAGAAGACUGCGGGUUCGAGUCCCAUACGGAGCG, for which the yeast fitness was not above 0.5.
As for GUUGCAUUGGCGUAAUGGUAACACGUCUCCCUCCUAAGGAGAGGACUGCGGGUUCGAGUCCCGUACGGUGCG, the figure is not above 0.5; as for GUUGCCUUGGCGUAAUGGUAACGCGUCUCACUCCUAAGGAGAAGACUGCGGGUUCGAGUCCCGUACGGAACG, not above 0.5.
With GUUGCCUUGGCGUAAUGGUACCGCGUCUCCUUCCAAAGGAGAAGACGGCGGGUUCGAGUCCCGUACGGAACG the figure was 0.569.
As to GUUGCGUUAGCGUAAUGCUAACGCGUCUCCUUCCUAAGGAGAAGACUGCGGGUUAGAGUCCCGUCCGGAACG, the yeast fitness is not above 0.5.
Consider GUUGCGUUGGCGUAAUGGUAACGCGUCUCCCUCCUAAGGAGAAGACUGCGGGUUCGAGUCCAGUACGGAACG, for which the yeast fitness amounted to 0.67.
As for GUUGCCUGGGCGUAAUAGUAACACGUCUCCCUCCUAAGGAGAAGAGUGCGGGUUCGAGUACCGUACGGAACG, the figure is 0.567; as for GUUGCGUUCGCGUAAUGGUAAAGCGUCUCCCUCCUAAGGAGAAGACUGCGGGUUCGAGUCCCGUACGGAACG, not above 0.5; as for GUUGCAUUGGCGUAAUGGUACCGCGUCUCCCUCCUAAGGAGAAGACUGCGGGAACGAGUCCCGUACGGAACG, not above 0.5.
With GUUGCGUUGGCGUAAUGGUAACGCGUCUCCCUCCUAAGGAGAAGACUGCGGGUUCGAGUCCAGUAUGGAACG the figure was 0.704; with GUUGCGUUGACGUAAUGGUAACGCGUCUUCCUCCUAAGGAGAAGAGUGCGGGUUCGAGUCCCGUACGGAACG, not above 0.5; with GUUGCGUUAGCGUAAUGGUAACGCGUCUCCCUCCUAAGAAGAAGACUGCGGGUUCGAGUCCCGUUCGGUACG, not above 0.5.
With GUUGCGUUGACGUAAUGGUAGCGCGUCUCCCUCCUAAGGAGAAGACUGCGGGUUCGAGUCCCGUACGGAACG the figure was 0.547.
As for GUUGCAUUGCCGUAAUGGAAACGGGUCUCCCUCCUAAGGAGAGGACUGCGGGUUCGAGUCGCGUACGGAUCG, the yeast fitness was not above 0.5.
With GUUGCCUUGGCGUAAUGGUAACGCGUCUGCCUCCUAAGGAGAAGACUGCGGGUUCGAGUCCCCUACGGAACG the figure was not above 0.5; with GUUGCGUUGGCGUAAUGGUAACGCGUCUCCCUCCUAAGGAGAAGACUGCGGGUUCGAGUUCCCUACGAAACG, not above 0.5.
As for GUUGCGUUAGCGUAAUGCUAACGCGUCUCCUUCCUAAGGAGAAGACGGCGGGUUCGAGUCCCGUACGGAACG, the figure is not above 0.5.
Take GUUGCGUUAGCGUAAUGGUAACGCGUCUCCCUCCUAAGGAGAAGACUGCCGGUUCGAGUCCCGUACAGAACG: the yeast fitness was not above 0.5.
With GUUGCGUUCGCGUAAUGGUAACGCGUCUCCCUCCUAACGAGAAGACUGCGGGUUCGAGUCCCGUACGAAACG the figure was not above 0.5.
Turning to GUUGCGUUACCGUAAUGGUAACGCGUCUACCUCCUAAGGAGAAGACUGCUGGUUCGAGGCCCGUACGGAACG, the yeast fitness stood at 0.599.
With GUUGCAUUGGCGUAAUGGUAACACGUCUCCCUCCUAAGGAGAGGACUGCGGGUUCGAGUCCCGUACGGAACG the figure was not above 0.5; with GUUGCGUUCGCGUAAUGGUAACGCGUCUCCCUGCUAAGGAGAAGACUGCGGGUUCGAGUCCCGUAUGGAACG, 0.72.
As to GUUGCGUUACCGUAAUGGUAACGCGUCUACCUCCUAGGGAGAAGACUGCUGGUUCGAGGCCCGUACGGAACG, the yeast fitness is not above 0.5.
As for GUUGCGUUGCGGUAAUGGUAACGCGUCUCCCUCCUAUGGAGAGGACUGCGGGUUCGAGUCCCGUACGGGACG, the figure is not above 0.5; as for GUUGCGUUCGCGUAAUGGUAACGCGUCUCCCUCCCAAGGAAAAGACUGCGGGUUUGAGACCCGUACGGAUCG, not above 0.5; as for GUUGCCUUGGCGUAAUGGUAACGCGUCUCCCUCCUAAGGAGAAGACUGCGGGUUCGAGUCCCGUACGGAACG, 0.657.
With GUUGCGUUGGCGUAAUGGUAACGCGUCUCCCUCCUAAGGAGAAGACUGCGGGUUCGAGUCUCGUACGGAACG the figure was 0.935; with GUUGCGUUGGCGUAAUGGUAACGCGUCUCCCUCCUAAGGAGAAGACUGCGGGUUCGAGUCGCGUACGGAACG, 0.659; with GUUGCGUUGUCGUAAUGGUUACGCGUCUCCCUCGUAGGGAGAAGACUGCGGGUUCGAGUCCCGUAUGGAACG, not above 0.5.
Consider GUUGCAUUGGCGUAAUGGUAACGCGUCUCCCUCCUAAGGAGAAGAUUGCGGGUUCGAGUCCCGUACGGCACG, for which the yeast fitness is 0.536.
In the case of GUUGCGUUGGCGUAAUGGUAACGCGUCUCCCUCCUAAGGAGAAGACUGCGGGUUCGAGUCGCCUACGGAGCG, the yeast fitness came out at 0.516.
As for GUUGCGUUAGCGUGAUGGUAACGCCUCUCCCUCCUAAGGAGAAGACUGCGGGUUCGCGUCCCGAACGGAACG, the figure is not above 0.5; as for GUUGCGUUCACGUAAUGGUAACGUGUCUCCCUCCUAAGGAGAAGACUGCGGGUUCGAGUCCCGUACGGAACG, not above 0.5; as for GUUGCGUUCGCGUAAUGGUAAAGCGUCUCCCUCCUAAGGAGAAGACUGCGGGUUCGAGUCCCGUACGGUACG, 0.525.
For GUUGCGUUCGCGUAAUGGUAAAGCGUCUCCCUCCUAAGGAGAAGACUGCGGGUUCGAGUCCCGUACGGACCG, the yeast fitness is not above 0.5.
As for GUUGCGUUAGCGUAAUGGUACAGCGUCUCCCUCCUAAGGAGAAGACUGCGGGUUCGAGUCCCGUAUGGAACG, the figure is 0.559; as for GUUGCGUUGCCGUAAUGGUAACGUGUCUCCCUCUUUAGGAGAAGAAUGCGGGUUCGAGUCCCGUACGGAACG, not above 0.5; as for GUUGCGUUAGCGUAAUGGUACAGCGUCUCCCUCCUAAGGAGAAGACUGCGGGUUCGAGUCCCGUACGGAACG, not above 0.5.
